Active and inactive are the calls of the source. The calls are words filed in the database; no cut-off is given here.
Tests used:
[1] = species on record: Mus musculus; experiment: Selectivity ratio of Ki for CD1 mouse brain (minus cerebellum) CB1 receptor to Ki for CD1 mouse spleen CB2 receptor; type: tissue-based
[2] = biological target: Cannabinoid receptor 2 (Mus musculus, UniProt P47936); experiment: Displacement of [3H]-CP55940 from CD1 mouse spleen CB2 receptor by liquid scintillation counting
Procedure, shortened: (§1)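 Male CD1 mouse tissue homogenised in ice-cold TME buffer (50 mM Tris–HCl, 1 mM EDTA, 3.0 mM MgCl2, pH 7.4); membranes (30–80 µg protein) incubated with 0.5–1 nM [3H]-CP-55,940, 1 h, 30 °C, with 5 mg/mL fatty acid-free BSA. Non-specific binding with 1 µM CP-55,940. GF/C filtration. Triplicate, ≥5 independent experiments; IC50 by sigmoid fit converted to Ki.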

[3] = biological target: Cannabinoid receptor 2 (Homo sapiens) (UniProt P34972); experiment: Inhibition of CB2 receptor in HL60 cells assessed as inhibition of ERK1/2 phosphorylation after 15 mins by Western blotting analysis; type: cell-based; settings: HL-60
[4] = biological target: Cannabinoid receptor 1 (Mus musculus, UniProt P47746); experiment: Displacement of [3H]-CP55940 from CD1 mouse brain (minus cerebellum) CB1 receptor by liquid scintillation counting; type: tissue-based; procedure, shortened: as §1
Cannabinoid receptor 1, sequence (P47746 whole entry): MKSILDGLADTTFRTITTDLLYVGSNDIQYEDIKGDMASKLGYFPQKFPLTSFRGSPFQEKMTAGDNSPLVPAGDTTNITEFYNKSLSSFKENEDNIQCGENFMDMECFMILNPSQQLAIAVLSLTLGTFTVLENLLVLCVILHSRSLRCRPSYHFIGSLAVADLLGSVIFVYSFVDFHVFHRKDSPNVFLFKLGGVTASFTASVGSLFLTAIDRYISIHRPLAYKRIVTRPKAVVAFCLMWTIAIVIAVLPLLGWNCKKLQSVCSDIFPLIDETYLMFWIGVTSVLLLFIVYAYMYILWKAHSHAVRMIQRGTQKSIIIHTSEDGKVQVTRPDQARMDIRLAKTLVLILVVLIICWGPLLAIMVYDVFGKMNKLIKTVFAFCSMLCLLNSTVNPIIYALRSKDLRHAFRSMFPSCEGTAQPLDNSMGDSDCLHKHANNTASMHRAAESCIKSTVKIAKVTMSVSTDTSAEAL

Cannabinoid receptor 2 (Homo sapiens), sequence (P34972 whole entry): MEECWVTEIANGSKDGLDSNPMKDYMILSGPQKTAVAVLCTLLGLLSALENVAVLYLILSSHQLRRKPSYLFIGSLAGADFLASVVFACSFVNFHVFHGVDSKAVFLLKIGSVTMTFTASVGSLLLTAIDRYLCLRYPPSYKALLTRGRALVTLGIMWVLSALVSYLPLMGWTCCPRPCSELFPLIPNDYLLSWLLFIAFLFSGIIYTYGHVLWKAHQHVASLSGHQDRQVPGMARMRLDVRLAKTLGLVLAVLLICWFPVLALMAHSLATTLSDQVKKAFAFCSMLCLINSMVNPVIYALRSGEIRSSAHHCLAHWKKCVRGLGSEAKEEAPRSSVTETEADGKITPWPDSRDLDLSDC
Cannabinoid receptor 2, sequence (P47936 whole entry): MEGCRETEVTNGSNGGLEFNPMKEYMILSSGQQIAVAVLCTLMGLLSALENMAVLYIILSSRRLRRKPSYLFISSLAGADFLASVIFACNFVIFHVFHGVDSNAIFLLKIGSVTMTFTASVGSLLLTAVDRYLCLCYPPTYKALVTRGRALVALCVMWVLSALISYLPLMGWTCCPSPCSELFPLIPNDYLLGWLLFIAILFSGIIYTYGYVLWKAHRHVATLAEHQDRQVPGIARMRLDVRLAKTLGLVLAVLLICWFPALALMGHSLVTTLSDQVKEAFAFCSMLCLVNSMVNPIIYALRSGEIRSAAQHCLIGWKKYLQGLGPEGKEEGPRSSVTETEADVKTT

| Structure (SMILES) | Ratio Ki [1] | Ki [2] [nM] | inhibition [3] | Ki [4] [nM] |
| --- | --- | --- | --- | --- |
| Cc1csc2c1-c1c(c(C(=O)NN3CCOCC3)nn1-c1ccc(Cl)cc1Cl)C2 | 6.3 | 747 | Active | 4700 |
| Cc1csc2c1-c1c(c(C(=O)NN3CCCCC3)nn1-c1ccc(Cl)cc1Cl)C2 | 6.8 | 578 | Active | 3920 |
| Cc1csc2c1-c1c(c(C(=O)NN3CCCCCC3)nn1-c1ccc(Cl)cc1Cl)C2 | 11.8 | 321 | Active | 3800 |
| Cc1csc2c1-c1c(c(C(=O)NC3C[C@@H](C)CC[C@@H]3C(C)C)nn1-c1ccc(Cl)cc1Cl)C2 (stereo partly specified) | 486 | 6.7 | Active | 3260 |
| Cc1ccc(Cn2nc(C(=O)NN3CCOCC3)c3c2-c2c(C)csc2C3)cc1 | 2.6 | 1760 | Active | 4500 |
| Cc1ccc(Cn2nc(C(=O)NC3C[C@@H](C)CC[C@@H]3C(C)C)c3c2-c2cc(C)sc2C3)cc1 (stereo partly specified) | 37.5 | 4.8 | Active | 180 |
| Cc1csc2c1-c1c(c(C(=O)NC3C(C)(C)C4CC[C@@]3(C)C4)nn1-c1ccc(Cl)cc1Cl)C2 (stereo partly specified) | 424 | 5.3 | Active | 2240 |
| Cc1cc2c(s1)Cc1c(C(=O)NN3CCCC3)nn(-c3ccc(Cl)cc3Cl)c1-2 | 36.2 | 38.3 | Active | 1390 |
| Cc1ccc(Cn2nc(C(=O)NN3CCCCCC3)c3c2-c2c(C)csc2C3)cc1 | 18.5 | 69 | Active | 1280 |
| Cc1cc2c(s1)Cc1c(C(=O)NN3CCCCC3)nn(-c3ccc(Cl)cc3Cl)c1-2 | 191 | 2.3 | Active | 440 |
| Cc1cc2c(s1)Cc1c(C(=O)NC3CCCCC3)nn(-c3ccc(Cl)cc3Cl)c1-2 | 62.1 | 7.2 | Active | 447 |
| Cc1cc2c(s1)Cc1c(C(=O)NC3C[C@@H](C)CC[C@@H]3C(C)C)nn(-c3ccc(Cl)cc3Cl)c1-2 (stereo partly specified) | 1.3 | 5.1 | Active | 6.5 |
| Cc1ccc(Cn2nc(C(=O)NC3CCCCC3)c3c2-c2c(C)csc2C3)cc1 | 10.4 | 191 | Active | 1980 |
| Cc1ccc(Cn2nc(C(=O)NC3C(C)(C)C4CC[C@@]3(C)C4)c3c2-c2c(C)csc2C3)cc1 (stereo partly specified) | 175 | 2.4 | Active | 420 |
| Cc1csc2c1-c1c(c(C(=O)NN3CCCC3)nn1-c1ccc(Cl)cc1Cl)C2 | 5.8 | 817 | Active | 4730 |
| Cc1csc2c1-c1c(c(C(=O)NC3CCCCC3)nn1-c1ccc(Cl)cc1Cl)C2 | 6.1 | 501 | Active | 3080 |
| Cc1ccc(Cn2nc(C(=O)NN3CCCCC3)c3c2-c2c(C)csc2C3)cc1 | 3 | 125 | Active | 377 |
| Cc1cc2c(s1)Cc1c(C(=O)NN3CCCCCC3)nn(-c3ccc(Cl)cc3Cl)c1-2 | 402 | 1.1 | Active | 442 |
| Cc1ccc(Cn2nc(C(=O)NN3CCCC3)c3c2-c2c(C)csc2C3)cc1 | 8.7 | 515 | Active | 4500 |
| Cc1ccc(Cn2nc(C(=O)NC3C[C@@H](C)CC[C@@H]3C(C)C)c3c2-c2c(C)csc2C3)cc1 (stereo partly specified) | 59.3 | 2.7 | Active | 160 |
| Cc1c(C(=O)c2cccc3ccccc23)c2cccc3c2n1[C@H](CN1CCOCC1)CO3 |  |  | Active |  |
